Legend:
MDM = assay: Drug uptake and 3TC-TP formation in MDM; type: cell-based, human; conditions: 100 μM, over 24 h
Summary of the method: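 Human monocytes differentiated 7–10 days in DMEM with 10% heat-inactivated pooled human serum and 1,000 U/ml M-CSF at 37°C, 5% CO2. MDM exposed to 100 μM nanoformulated prodrug or parent drug. At sampling, cells washed twice in PBS, scraped, counted and pelleted. Pellets extracted in methanol with sonication, then drug measured by LC-MS/MS. 3TC-TP quantified by an established protocol. Triplicate.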

HIV-1ADA [1] = assay: Long-term antiretroviral efficacy in MDM; type: cell-based; conditions: 8 h 100 μM, HIV-1ADA challenge
Summary of the method: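 MDM loaded 8 h with 100 μM test compound or parent drug, washed with PBS and kept drug-free with half-medium exchanges every other day. Challenged with HIV-1ADA (MOI 0.1) at days 1–30 after loading, then virus medium replaced. Ten days later medium RT activity was expressed as % of infected untreated cells. Cells fixed in 4% paraformaldehyde and HIV-1 p24 immunostained.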

HIV-1NL4–3-eGFP = assay: EC50 by HIV-1 RT activity in infected CEM-CD4+ T cells; type: cell-based; conditions: Human immunodeficiency virus 1, T-cell, 240 h, read-out: EC50 (RT activity)
HIV-1ADA [2] = assay: EC50 by HIV-1 RT activity in infected MDM; type: cell-based; conditions: Human immunodeficiency virus 1, 240 h, read-out: EC50 (RT activity)
Summary of the method: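 Human MDM (80,000 cells/well) pretreated 60 min with test compound or parent drug. Infected with HIV-1ADA at MOI 0.1 for 4 h, then cultured 10 days at the same drug concentration with half-medium changes every other day. Supernatant RT activity measured on day 10. EC50 fitted by sigmoidal 4-point logarithmic regression; triplicate.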

[3] = Pharmacokinetics and biodistribution in rats; conditions: single IM 75 mg/kg, after one day, limit of quantitation, data not shown

Nc1ccn([C@H]2CS[C@@H](CO)O2)c(=O)n1 [3TC, 2’,3’-Dideoxy-3’-Thiacytidine]
intracellular drug concentration (MDM): < 0.5 μg/10^6 cells
time of viral breakthrough after treatment (HIV-1ADA [1]): within one day
EC50 (HIV-1NL4–3-eGFP): 35.4 nM
EC50 (HIV-1ADA [2]): 19.4 nM
drug levels in plasma and tissues [3]: ≤ 0.05 ng/mL

Source: publication PMC6945491 (Biomaterials, 2019)
